ChEMBL document CHEMBL4017535 (J Med Chem, 2017)

How the values were obtained:
Liver [1] = assay: Unbound intrinsic clearance in human liver microsomes at 10 uM preincubated for 5 mins followed by NADPH addition measured after 60 mins by HPLC-UV-MS analysis; type: ADME, microsome; conditions: 1 h
Liver [2] = assay: Unbound intrinsic clearance in mouse liver microsomes; type: ADME, microsome
Method in brief: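 Liver microsome stability is expressed as unbound intrinsic clearance, Cl_int,u, in L/hr/kg. Dextromethorphan served as the in-house low-clearance reference control and verapamil as the high-clearance reference control.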

MX1 = assay: Antiproliferative activity against human MX1 cells after 72 hrs by Cell Titer Glo assay; type: functional, cell-based; conditions: MX1, 72 h
Liver [3] = assay: Unbound intrinsic clearance in rat liver microsomes at 10 uM preincubated for 5 mins followed by NADPH addition measured after 60 mins by HPLC-UV-MS analysis; type: ADME, microsome; conditions: 1 h
[4] = molecular target: T1, Bromodomain-containing protein 4 (Homo sapiens, UniProt O60885); assay: Binding affinity to human N-terminal His6-tagged BRD4 BD1-BD2 (K57 to K550 residues) after 1 hr using alexa-647 conjugated probe by TR-FRET assay
[5] = Permeability in MDCK cells; type: ADME, cell-based, Canis lupus familiaris; conditions: dog, read-out: permeability
[6] = molecular target: T1, Bromodomain-containing protein 4; assay: Inhibition of BRD4 in human H1299 cells assessed as decrease in HPV LCR-E2-EP400-mediated transcriptional repression after 24 hrs by Bright-Glo luciferase reporter gene assay; type: cell-based

Row | SMILES | CL free (Liver [1]) [mL/min/kg] | CL free (Liver [2]) [mL/min/kg] | EC50 (MX1) [nM] | CL free (Liver [3]) [mL/min/kg] | Ki [4] [nM] | Papp [5] [×10⁻⁶ cm/s] | EC50 [6] [nM]
1 | CCS(=O)(=O)Nc1ccc(OC2CCN(C)CC2)c(-c2cn(C)c(=O)c3[nH]ccc23)c1 | < 28.3 | < 85 | 210 | 80 | 430 | 0.55 | 880
2 | Cc1cc(-c2ccccc2Oc2ccccc2)c[nH]c1=O | – | – | 2400 | – | 1700 | – | 2300
3 | Cn1cc(-c2cc(NS(C)(=O)=O)cnc2Oc2ccccc2)c2cc[nH]c2c1=O | 63.3 | < 93.3 | 46 | 600 | 4.1 | 6 | 88
4 | CC(=O)Nc1ccc(Oc2ccccc2)c(-c2cn(C)c(=O)c3[nH]ccc23)c1 | 113 | 3500 | 46 | 767 | 9.8 | 28 | 26
5 | CCS(=O)(=O)Nc1ccc(Oc2ccc(C(F)(F)F)cc2)c(-c2cn(C)c(=O)c3[nH]ccc23)c1 | 128 | 2830 | 30 | 583 | 9 | 11 | 65
6 | CCS(=O)(=O)Nc1ccc(Oc2ccc(C#N)cc2)c(-c2cn(C)c(=O)c3[nH]ccc23)c1 | 41.7 | < 108 | 17 | 81.7 | 9.4 | 11 | 48
7 | Cn1cc(-c2cc(NS(C)(=O)=O)ccc2Oc2ccc(F)cc2Cl)c2cc[nH]c2c1=O | 233 | 850 | 27 | 317 | 3.1 | 11 | 35
8 | CCS(=O)(=O)Nc1ccc(Oc2ccc(Cl)cc2)c(-c2cn(C)c(=O)c3[nH]ccc23)c1 | < 96.7 | 900 | 22 | 200 | 3.4 | 21 | 17
9 | Cn1cc(-c2cc(C(N)=O)ccc2Oc2ccccc2)c2cc[nH]c2c1=O | 48.3 | 450 | 120 | 550 | 14 | 14 | 71
10 | Cn1cc(-c2cc(NS(=O)(=O)CC(F)(F)F)ccc2Oc2ccccc2)c2cc[nH]c2c1=O | 46.7 | 650 | 31 | 1270 | 4.4 | 16 | 22
11 | CCNC(=O)c1ccc(Oc2ccccc2)c(-c2cn(C)c(=O)c3[nH]ccc23)c1 | 68.3 | 717 | 130 | 4000 | 32 | 30 | 70
12 | CN(C)S(=O)(=O)Nc1ccc(Oc2ccccc2)c(-c2cn(C)c(=O)c3[nH]ccc23)c1 | 233 | 2330 | 65 | 4000 | 2.9 | 19 | 43
13 | Cc1sc2c(c1C)C(c1ccc(Cl)cc1)=N[C@@H](CC(=O)OC(C)(C)C)c1nnc(C)n1-2 | – | – | 254 | – | – | – | –
14 | CCS(=O)(=O)Nc1ccc(Oc2cncnc2)c(-c2cn(C)c(=O)c3[nH]ccc23)c1 | < 33.3 | 233 | 130 | 48.3 | 32 | 1 | 170
15 | COc1ccc2c(c1)[C@]13CCCC[C@@H]1[C@H](C2)N(C)CC3 [DEXTROMETHORPHAN] | 123 | – | – | – | – | – | –
16 | Cn1cc(-c2ccccc2Oc2ccccc2)ccc1=O | – | – | 4800 | – | 890 | – | 4100
17 | Cn1cc(-c2cc(S(N)(=O)=O)ccc2Oc2ccccc2)c2cc[nH]c2c1=O | < 43.3 | 517 | 56 | 1320 | 3.6 | 22 | 39
18 | COCCc1ccc(OCC(O)CNC(C)C)cc1 (stereo not drawn) [METOPROLOL] | – | – | – | – | – | 36 | –
19 | Cn1cc(-c2ccccc2Oc2ccccc2)cc(N)c1=O | – | – | > 5000 | – | 3000 | – | 8500
